Laboratory results: ChEMBL document CHEMBL1148649, “Effect of various pyrimidines possessing the 1-[(2-hydroxy-1-(hydroxymethyl)ethoxy)methyl] moiety, able to mimic natural 2'-deoxyribose, on wild-type and mutant hepatitis B virus replication” (J Med Chem, 2006)

Experiments:
[1] = tested on: Vero; experiment: Cytotoxicity against Vero cell line; format: functional; conditions: Chlorocebus sabaeus
Procedure, shortened: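 Vero cell viability was measured by MTT after 3 days of compound exposure. CC50 is the concentration giving 50% loss of viability versus untreated control. ">" marks values where 50% was not reached at the highest concentration tested.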

[2] = tested on: Duck hepatitis B virus; experiment: Antiviral activity against duck HBV in primary duck hepatocytes at 10 ug/mL; format: functional; conditions: Hepatocyte
Procedure, shortened: (§1)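 Primary hepatocyte cultures from congenitally DHBV-infected ducks were exposed to compounds. Intracellular viral DNA was measured by dot blot hybridization. EC50 is the µM concentration that cuts viral DNA to 50% of untreated infected controls. The single-point value is % inhibition of viral DNA at 10 µg/mL against untreated infected controls.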

[3] = tested on: HepG2; experiment: Cytotoxicity against human HepG2 cell line; format: functional
Procedure, shortened: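 HepG2 cells were exposed to compounds for 3 days and viability was measured. CC50 is the concentration lowering viability by 50% versus untreated control. ">" means 50% was not reached at the highest concentration tested.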

[4] = tested on: Hepatitis B virus; experiment: Antiviral activity against wild type HBV in human hepatoma 2.2.15 cells at 10 ug/mL; format: functional; conditions: HepG2 2.2.15
Procedure, shortened: (§2)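 HBV-transfected human 2.2.15 cells were treated with compounds. Intracellular HBV DNA was quantified by dot blot hybridization. EC50 is the µM concentration that reduces viral DNA to 50% of untreated infected controls. The fixed-dose value is % inhibition at 10 µg/mL against untreated infected controls. Lamivudine and abacavir served as references.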

[5] = tested on: Duck hepatitis B virus; experiment: Antiviral activity against duck HBV in primary duck hepatocytes; format: functional, organism-based; conditions: Hepatocyte; procedure, shortened: as §1
[6] = tested on: Hepatitis B virus; experiment: Antiviral activity against wild type HBV in human hepatoma 2.2.15 cells; format: functional, organism-based; conditions: HepG2 2.2.15; procedure, shortened: as §2
[7] = tested on: Hepatitis B virus; experiment: Antiviral activity against HBV L180M/M204V mutant transfected in D88 cell line at 10 ug/mL; format: functional
Procedure, shortened: (§3)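 Mutant-HBV-transfected HepG2 lines: B1 carries M204I, D88 carries L180M/M204V. Cells are exposed to compound at 10 µg/mL. Intracellular viral DNA is quantified by dot blot hybridization. Results are given as percent inhibition of viral DNA relative to untreated infected controls.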

[8] = tested on: Hepatitis B virus; experiment: Antiviral activity against HBV M204I mutant transfected in B1 cell line; format: functional, organism-based
Procedure, shortened: (§4)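 HepG2 human hepatoma cells stably transfected with mutant HBV genome: B1 line carries M204I, D88 line carries L180M/M204V. Culture, compound treatment and read-out are as for 2.2.15 cells. Intracellular viral DNA is measured by dot blot hybridization. EC50 is the concentration (µM) that reduces viral DNA to 50% of untreated infected controls.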

[9] = tested on: Hepatitis B virus; experiment: Antiviral activity against HBV M204I mutant transfected in B1 cell line at 10 ug/mL; format: functional; procedure, shortened: as §3
[10] = tested on: Hepatitis B virus; experiment: Antiviral activity against HBV L180M/M204V mutant transfected in D88 cell line; format: functional, organism-based; procedure, shortened: as §4

| Structure (SMILES) | CC50 [1] [µM] | inhibition at 10 µg/mL [2] [%] | CC50 [3] [µM] | inhibition at 10 µg/mL [4] [%] | EC50 [5] [µM] | EC50 [6] [µM] | inhibition at 10 µg/mL [7] [%] | EC50 [8] [µM] | inhibition at 10 µg/mL [9] [%] | EC50 [10] [µM] |
| --- | --- | --- | --- | --- | --- | --- | --- | --- | --- | --- |
| Cc1cn(COC(CO)CO)c(=O)[nH]c1=O | > 434 | 45 | > 434 | 37 | > 43.4 | > 43.4 |  |  |  |  |
| Cc1cc(=O)[nH]c(=O)n1COC(CO)CO | > 434 | 27 | > 434 | 0 | > 43.4 |  |  |  |  |  |
| O=c1[nH]c(=O)n(COC(CO)CO)cc1CCO | > 384 | 25 | > 384 | 28 | > 38.4 | > 38.4 |  |  |  |  |
| Nc1cn(COC(CO)CO)c(=O)[nH]c1=O | > 432 | 37 | > 432 | 30 | > 43.2 | > 43.2 |  |  |  |  |
| Nc1ccn([C@@H]2CS[C@H](CO)O2)c(=O)n1 [LAMIVUDINE] |  | 96 |  | 88 |  |  | 30 | > 44 | 45 |  |
| Cc1c(I)c(=O)[nH]c(=O)n1COC(CO)CO [IODMETACYCLUR] | > 280 | 44 | > 280 | 38 | > 28 | > 28 |  |  |  |  |
| O=c1[nH]c(=O)n(COC(CO)CO)cc1[N+](=O)[O-] | > 383 | 45 | > 383 | 40 | > 38.3 | > 38.3 |  |  |  |  |
| O=c1[nH]c(=O)n(COC(CO)CO)cc1Cl | > 400 | 69 | > 400 | 60 | 4 | 20 | 40 | 20 | 56 | > 40 |
| COc1nc(=O)n(COC(CO)CO)cc1Br | > 323 | 45 | > 323 | 35 | > 32.3 | > 32.3 |  |  |  |  |
| Nc1ccn(COC(CO)CO)c(=O)n1 | > 465 | 0 | > 465 | 0 |  |  |  |  |  |  |
| O=c1[nH]c(=O)n(COC(CO)CO)cc1F | > 427 | 24 | > 427 | 26 | > 42.7 | > 42.7 |  |  |  |  |
